Reference: the RNAGym collection of RNA variant scans (doi:10.1126/science.aae0568)
This sample holds only a part of the variants without activity.

B1: tRNA (parent)
chain: GUUCCGUUGGCGUAAUGGUAACGCGUCUCCCUCCUAAGGAGAAGACUGCGGGUUCGAGUCCCGUACGGAACG

Variants of: B1
Test: yeast fitness relative to wild type (ratio to wild type); higher = fitter; tRNA-Arg(CCU), competitive growth, 37 C, YPD
How it was run: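 Variants of the tRNA-Arg(CCU) gene, chemically synthesised with a 3% per-site mutation rate at 69 sites, were placed at the native genomic locus in Saccharomyces cerevisiae. The pooled strains were competed in YPD at 37°C for 24 hours in six parallel replicates. Gene amplicons from the start population and from each end population were read by 100-nucleotide paired-end sequencing. Darwinian fitness relative to wild type came from changes in genotype frequencies; genotypes needed ≥ 100 starting reads, and estimates < 0.5 were set to 0.5.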

C11A A43G G50C G56C A65G and U13A C24U C49G cannot be ordered by yeast fitness: no more than 0.5 for the first, no more than 0.5 for the second.

First: U19A G48A A65U
Second: C11U C31G C46A G63C A65U
The yeast fitness of the first is higher: 0.71 for the first, 0.531 for the second.

Compared with C5G G44A, U13C A21C C27U G63A A65G is lower in yeast fitness: 1.02 for the first, no more than 0.5 for the second.

C30A A37C C60A and C11A C62A cannot be ordered by yeast fitness: no more than 0.5 for the first, no more than 0.5 for the second.

Going from C11U C31U G39C A40U to C49G G68U, the yeast fitness rises from 0.544 to 0.808.

First: G10C A14U G38C
Second: G18A U19C C27G C61A U64G
The yeast fitness of the first is higher: 0.736 for the first, no more than 0.5 for the second.

First: A42C A45C G48A A70G
Second: U32A C61G C66G
The yeast fitness of the first is higher: 0.632 for the first, 0.576 for the second.

Going from C4G C22G U64A A65U to U8A G10A A69U, the yeast fitness rises from no more than 0.5 to 0.542.

Going from C5A C24G A36G A65U to U19C A40C G41C, the yeast fitness rises from no more than 0.5 to 0.594.

Compared with G18C G68C, A21U C29G C49G is lower in yeast fitness: 0.556 for the first, 0.519 for the second.

Compared with U8G U16C A21U C22A U28G, U28C A42G is higher in yeast fitness: no more than 0.5 for the first, 0.913 for the second.

C30U G38C G63A A70G and U3C C5U U8C U13C C29U C46A A65U C66A cannot be ordered by yeast fitness: no more than 0.5 for the first, no more than 0.5 for the second.

Compared with U7A A20C A21G G23A, C22A C29G C61U is lower in yeast fitness: 0.65 for the first, no more than 0.5 for the second.

U7A A15U A40G and C11U U13A C30U G38C C49A cannot be ordered by yeast fitness: no more than 0.5 for the first, no more than 0.5 for the second.

Compared with C4A A14U A20C U28G G58C C61A, A21G C55A is higher in yeast fitness: no more than 0.5 for the first, 0.641 for the second.

Going from A14G A57C to G25C U26G C60U C62G U64A A69U, the yeast fitness falls from 0.555 to no more than 0.5.

Going from A21C G23C G52C to G17C C27U A65C, the yeast fitness rises from no more than 0.5 to 0.54.

First: U26G C49A
Second: U28G G41C U64C
The yeast fitness of the first is higher: 0.703 for the first, 0.521 for the second.

Compared with U3G A14G, C11G U35C A43C G52C U54A is lower in yeast fitness: 0.907 for the first, 0.644 for the second.

U3A G23C A45G and C11U C22U C34A A40U cannot be ordered by yeast fitness: no more than 0.5 for the first, no more than 0.5 for the second.

Going from A14U G39A to U3C C30U, the yeast fitness rises from 0.671 to 0.879.

C5G A43U C61G and G10A G12A U53A cannot be ordered by yeast fitness: no more than 0.5 for the first, no more than 0.5 for the second.

Compared with G6C G17C C34U C46A U64A, U3C C11U U19A A43U U59A G63A is lower in yeast fitness: 0.597 for the first, no more than 0.5 for the second.

G12C G17A A20U C34A A42C G48A C62U and C5U U7C C31A G39A cannot be ordered by yeast fitness: no more than 0.5 for the first, no more than 0.5 for the second.

First: U13A A15G G48A G63A A65C
Second: C22G G68A
The yeast fitness of the first is lower: no more than 0.5 for the first, 0.813 for the second.

First: A43U A65G
Second: C31G A36C U47C
The yeast fitness of the first is higher: 1.01 for the first, no more than 0.5 for the second.

G10C C33A A40U U54A and U3A C27G A43G cannot be ordered by yeast fitness: no more than 0.5 for the first, no more than 0.5 for the second.

Compared with C4A C31G A45G G50C, C5G G9A A14C A37G C62G is lower in yeast fitness: 0.576 for the first, no more than 0.5 for the second.

U3C C22U C55G U64A and U8G U13G G23C A40C G63A cannot be ordered by yeast fitness: no more than 0.5 for the first, no more than 0.5 for the second.

Going from G18C C62A C66A to A42G C55U, the yeast fitness rises from no more than 0.5 to 0.688.

First: C11A G18A
Second: U19A C27A C46A G67A
The yeast fitness of the first is higher: 0.58 for the first, no more than 0.5 for the second.

Compared with C4A C11G C31U G38C G52A C66G, G9A A15U U59A A65C is higher in yeast fitness: 0.649 for the first, 0.654 for the second.

First: C5A A40U G67C
Second: A21U C22U A43G
The yeast fitness of the first is higher: 0.627 for the first, no more than 0.5 for the second.

C4U C24U A36C C61G and G18U A21U G52A cannot be ordered by yeast fitness: no more than 0.5 for the first, no more than 0.5 for the second.

Compared with U35C C46U G51C G63A, U3A C55U is higher in yeast fitness: 0.619 for the first, 0.876 for the second.

First: A45G G51A
Second: G12C G18C G67U
The yeast fitness of the first is higher: 0.716 for the first, no more than 0.5 for the second.

Going from G17A C33U A36U C46A to C5A G52C C66U, the yeast fitness falls from 0.822 to no more than 0.5.

Going from A21G U32C C34A C55A A69C to U19C G50A G56A, the yeast fitness rises from no more than 0.5 to 0.749.

G6A A14U C61U and G23A C34U A43U G44C C60U cannot be ordered by yeast fitness: no more than 0.5 for the first, no more than 0.5 for the second.

First: A40G G48C C61G A65U
Second: U2G C11G A20U C24G
The yeast fitness of the first is lower: no more than 0.5 for the first, 0.534 for the second.

Going from U2C A20C C27U to U8A G12A A21G, the yeast fitness falls from 0.838 to no more than 0.5.

A14G C22U C24U A65C and A14G C31U A37G A45C A70G cannot be ordered by yeast fitness: no more than 0.5 for the first, no more than 0.5 for the second.

First: G10A U16A G39C
Second: A14G G52A
The yeast fitness of the first is lower: no more than 0.5 for the first, 0.631 for the second.

Compared with C4G A40U C66G, C5A C24U A37G A40G A42U C49U G67C A70G is lower in yeast fitness: 0.624 for the first, no more than 0.5 for the second.

Compared with G10C C22A C24G G50C A65C, G17A G25C A65U is higher in yeast fitness: no more than 0.5 for the first, 0.625 for the second.

Going from C30U G52C to C11G C22U U53C G68C, the yeast fitness falls from 0.593 to 0.521.

C24A G68C and U13A G52A are the same in yeast fitness: 0.643 for the first, 0.643 for the second.

Going from A43G G50C to G48C G63A A65G, the yeast fitness falls from 0.728 to 0.71.

Going from A14C C30A C31G U64A to C30U G39A A40C U53A, the yeast fitness falls from 0.584 to 0.565.

First: C4U A20U U53C C61U
Second: U8A G18A C30A U32A U35G C66U A69U
The yeast fitness of the first is higher: 0.627 for the first, no more than 0.5 for the second.

Compared with U8G A14G G18A U47A, C22A A45C is higher in yeast fitness: no more than 0.5 for the first, 0.665 for the second.

Compared with C5U U13G A42U, U2G A20C G48C is lower in yeast fitness: 0.627 for the first, no more than 0.5 for the second.

C4G U8C U16A A21C C24G A37U C55U C62U A69U and C31A A43U C61A cannot be ordered by yeast fitness: no more than 0.5 for the first, no more than 0.5 for the second.

First: U8C A70G
Second: U13A C33G U54A U59A G67A
The yeast fitness of the first is higher: 0.971 for the first, 0.504 for the second.

Compared with C11A C29U C34G A36G, C4U G10C U47C U59A A69U is lower in yeast fitness: 0.607 for the first, no more than 0.5 for the second.

Compared with A20U A36G A43U, C30U U35C A37G C55A A65G is lower in yeast fitness: 0.601 for the first, no more than 0.5 for the second.

A14C C29U C30G C31A C34A G52C and U16A A36G G51A cannot be ordered by yeast fitness: no more than 0.5 for the first, no more than 0.5 for the second.

Going from U47A A57G to C60A G68C, the yeast fitness falls from 0.923 to 0.734.

C30A A57C C60G and U8G G17A C24G cannot be ordered by yeast fitness: no more than 0.5 for the first, no more than 0.5 for the second.

Compared with G9A U28C A36G, U59G C60U is lower in yeast fitness: 0.683 for the first, 0.63 for the second.

First: G9A C11A U35C G50C
Second: G25C A42G G68A
The yeast fitness of the first is lower: no more than 0.5 for the first, 0.621 for the second.

First: A37C U53C U64A
Second: C4U G10C A14C C27G
The yeast fitness of the first is higher: 0.679 for the first, 0.546 for the second.

Compared with C34A U54A, C5A A70G is higher in yeast fitness: no more than 0.5 for the first, 0.922 for the second.

First: C31U G48C U59A G67C A69C
Second: U16C G50C C66U
The yeast fitness of the first is lower: no more than 0.5 for the first, 0.584 for the second.

Going from G9C U13A G25A A40C A57C G58A C61A G67A to C22A G25A U64A, the yeast fitness rises from no more than 0.5 to 0.629.

First: U19C C31G U35A C61A A69C
Second: U2G C22U U32C G50C
The yeast fitness of the first is lower: 0.504 for the first, 0.658 for the second.

C5A A37C C46U A65C and A14C C24U A40U C55G cannot be ordered by yeast fitness: no more than 0.5 for the first, no more than 0.5 for the second.

Going from U28A C30U A37C G41C to C29U A45U U47C U54A, the yeast fitness falls from 0.542 to no more than 0.5.

Compared with U7A A40C C60A, U16A G63A is higher in yeast fitness: 0.543 for the first, 0.798 for the second.

Compared with U3A C22G, U3C A40G G58C A70U is lower in yeast fitness: 0.714 for the first, no more than 0.5 for the second.

C4G U16A A21C C24G A37U C55U and A14U U26A G58C cannot be ordered by yeast fitness: no more than 0.5 for the first, no more than 0.5 for the second.

U3A C4U G10A C33G C34G A57U and U16G A36C G39C G63A A65U cannot be ordered by yeast fitness: no more than 0.5 for the first, no more than 0.5 for the second.

First: C11G C24U C55G
Second: G48C C61U
The yeast fitness of the first is lower: no more than 0.5 for the first, 0.733 for the second.

Compared with U7C A45C A70G, G23C G38A is higher in yeast fitness: no more than 0.5 for the first, 0.696 for the second.

C30U G41C A45U and U19C A20U C29U G41C cannot be ordered by yeast fitness: no more than 0.5 for the first, no more than 0.5 for the second.

Going from U2A A37U A70C to G17C C29U A37C A69U, the yeast fitness falls from 0.688 to no more than 0.5.

Going from C5U U28A C34U G41A to U32C G51A, the yeast fitness rises from no more than 0.5 to 0.851.

Going from U3A C30G C31U to U2G C11G, the yeast fitness rises from no more than 0.5 to 0.703.

C46G U54C C62A and G6A U13A C46G cannot be ordered by yeast fitness: no more than 0.5 for the first, no more than 0.5 for the second.

Compared with U3A C66G, C30A C31U A40U G56C A69C is lower in yeast fitness: 0.669 for the first, no more than 0.5 for the second.

Compared with C31G A37C G52C C61G C66U, A14C U59C is higher in yeast fitness: no more than 0.5 for the first, 0.687 for the second.

U16A G23C C27G C34A G44A and C5A G17A A36G G67A A69U cannot be ordered by yeast fitness: no more than 0.5 for the first, no more than 0.5 for the second.

Compared with C66A G68A, U8A G9C U54A is lower in yeast fitness: 0.695 for the first, no more than 0.5 for the second.

For C24G G39A A70C, the yeast fitness was no more than 0.5.
